Reference: ChEMBL document CHEMBL1125091, “Antiulcer agents. 4-substituted 2-guanidinothiazoles: reversible, competitive, and selective inhibitors of gastric H+,K(+)-ATPase” (J Med Chem, 1990)
Several values for one entry are separate records, joined by “and”; a condition that tells them apart may be missing. Identical values can stand only once.

Experiments:
[1] = test system: Potassium-transporting ATPase (Canis familiaris); assay: Percent inhibition of gastric proton-pump enzyme H+/K+ ATPase was determined at 50 uM; details: Canis lupus familiaris, Stomach
[2] = target: Potassium-transporting ATPase (Canis familiaris); assay: Inhibitory activity against dog gastric proton-pump enzyme H+/K+ ATPase
Rattus norvegicus [3] = assay: Gastric antisecretory activity against gastric secretion in the pylorus-ligated rat at a dose of 30 mg/Kg; type: functional, Stomach
In short: (§1)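 Conscious rats, pylorus ligated under ether anesthesia; drug or vehicle injected into the duodenum. Killed 2 h after surgery. Stomach contents centrifuged, then titrated to pH 7.0 for acid output (uEq/h per 100 g body weight). Inhibition calculated versus vehicle-treated rats. Means ± SE of 5-10 animals; Student's t test, p < 0.05.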

[4] = target: Potassium-transporting ATPase (Canis familiaris); assay: Inhibitory activity of gastric proton-pump enzyme H+/K+ ATPase was determined at 50 uM
Rattus norvegicus [5] = assay: Gastric antisecretory activity against gastric secretion in the pylorus-ligated rat at a dose of 60 mg/Kg; type: functional, Stomach
In short: as §1

[6] = target: Potassium-transporting ATPase (Canis familiaris); assay: The compound was tested in vitro for inhibition of gastric proton-pump enzyme H+/K+ ATPase

| inhibition [1] [%] | IC50 [2] | SMILES | other results |
| --- | --- | --- | --- |
| 70 | 27 µM | COc1ccccc1-c1csc(N=C(N)N)n1 |  |
| 111 | 10 µM | Cc1ccccc1-c1csc(NC(=N)NCc2ccccc2)n1 |  |
| 101 | 2 µM | Cc1c(-c2csc(N=C(N)N)n2)ccn1S(=O)(=O)c1ccccc1 |  |
| 70 | 19 µM | COc1ccc2[nH]cc(-c3csc(N=C(N)N)n3)c2c1 |  |
| 69 | 23 µM | N=C(N)Nc1nc(-c2cccc(O)c2)cs1 |  |
| 91 | 7 µM | Cc1ccc(-c2csc(N=C(N)N)n2)n1S(=O)(=O)c1ccccc1 |  |
| 102 | 1.5 µM | N=C(NCc1ccccc1)Nc1nc(-c2c[nH]c3ccccc23)cs1 |  |
| 111 | 0.3 µM | Cl.N/C(=N\Cc1ccccc1)Nc1nc(-c2ccc(O)c(O)c2)cs1 | Activity (Rattus norvegicus [3]): 2.5% |
| 102 | 1.7 µM | Cc1[nH]c2ccccc2c1-c1csc(NC(=N)NCc2ccccc2)n1 |  |
| 97 | 1.6 µM | Cc1sc(N=C(N)N)nc1-c1ccc(O)c(O)c1 |  |
| 97 | 9.1 µM | N=C(NCc1ccccc1)Nc1nc(-c2cc3cc(Cl)ccc3[nH]2)cs1 |  |
| 90 | 7.4 µM | N=C(N)Nc1nc(-c2c[nH]c3ccc(F)cc23)cs1 |  |
| 78 | 20 µM | Cc1ccccc1-c1csc(N=C(N)N)n1 |  |
| 99 | 6 µM | N=C(NCc1ccccc1)Nc1nc(-c2ccccc2Cl)cs1 |  |
| 86 | 6.7 µM | COC(=O)c1ccc2[nH]cc(-c3csc(N=C(N)N)n3)c2c1 |  |
| 92 | 0.7 µM | N=C(NCc1ccccc1)Nc1nc(-c2c[nH]c3ccc(Cl)cc23)cs1 |  |
| 80 | 8.8 µM | Cc1[nH]ccc1-c1nc(NC(=N)NCc2ccccc2)sc1C |  |
| 66 | 23.8 µM | CC(=O)Nc1ccc2[nH]cc(-c3csc(NC(=N)NCc4ccccc4)n3)c2c1 |  |
| 96 | 7 µM | Cc1[nH]ccc1-c1csc(N=C(N)N)n1 |  |
| 77 | 28 µM | Cc1sc(N=C(N)N)nc1-c1c[nH]c(C=O)c1 |  |
| 68 | 30 µM | N=C(N)Nc1nc(-c2ccc[nH]2)cs1 |  |
|  |  | Cc1[nH]c2ccccc2c1-c1nc(NC(=N)NCc2ccccc2)sc1C.Cl | Activity (Rattus norvegicus [3]): 47%; IC50 [4]: 5.3 µM; Activity (Rattus norvegicus [5]): 69% |

| inhibition [1] [%] | IC50 [2] | SMILES | other results |
| --- | --- | --- | --- |
| 60 | 32 µM | Cc1cccc(-c2csc(N=C(N)N)n2)c1 |  |
| 94 | 9 µM | CN(C)Cc1cc(-c2csc(N=C(N)N)n2)c[nH]1 |  |
| 100 | 4.2 µM | Cc1sc(N=C(N)N)nc1-c1ccn(S(=O)(=O)c2ccccc2)c1C |  |
| 87 | 9.1 µM | Cc1cc(-c2nc(NC(=N)NCCc3ccccc3)sc2C)c[nH]1 |  |
| 92 | 2 µM | Cc1cc(-c2csc(N=C(N)N)n2)cn1S(=O)(=O)c1ccccc1 |  |
| 92 | 7.6 µM | Cc1sc(N=C(N)N)nc1-c1c[nH]c2ccccc12 |  |
| 96 | 2.7 µM | N=C(NCc1ccccc1)Nc1nc(-c2c[nH]c3ccc(F)cc23)cs1 |  |
|  |  | CC(=O)Oc1ccc(-c2csc(NC(=N)NCc3ccccc3)n2)cc1OC(C)=O.Cl | Activity (Rattus norvegicus [3]): -1%; IC50 [4]: > 50 µM |
| 89 | 1.8 µM | Cl.N=C(N)Nc1nc(-c2c[nH]c3ccc(Cl)cc23)cs1 | IC50 [6]: 1.8 µM; Activity (Rattus norvegicus [5]): 22% |
|  | 3.3 µM | Cc1cccc2[nH]cc(-c3csc(N=C(N)NCc4ccccc4)n3)c12 |  |
| 90 | 1.8 µM | N=C(NCc1ccccc1)Nc1nc(-c2c[nH]c3ccc(OCc4ccccc4)cc23)cs1 |  |
| 103 | 0.6 µM | Cc1[nH]c2ccc(Cl)cc2c1-c1nc(N=C(N)N)sc1C |  |
|  |  | CC(=O)Oc1ccc(-c2csc(N=C(N)N)n2)cc1OC(C)=O.Cl | Activity (Rattus norvegicus [3]): 15%; IC50 [4]: 27 µM |
| 102 | 1.3 µM | Cc1[nH]ccc1-c1nc(N=C(N)N)sc1C.Cl | IC50 [6]: 1 µM; Activity (Rattus norvegicus [5]): 46% |
| 99 | 2.3 µM | COc1ccccc1-c1csc(NC(=N)NCc2ccccc2)n1 |  |
| 87 | 4 µM | N=C(N)Nc1nc(-c2cc3cc(F)ccc3[nH]2)cs1 |  |
| 64 |  | Cc1ccc2c(-c3csc(N=C(N)N)n3)c[nH]c2c1.Cl | Activity (Rattus norvegicus [5]): 42% |
| 78 | 1.2 µM | N=C(N)Nc1nc(-c2c[nH]c3ccc(OCc4ccccc4)cc23)cs1 |  |
| 93 | 7 µM | CCCCCC/N=C(\N)Nc1nc(-c2c[nH]c(C)c2)cs1 |  |
| 104 | 0.94 µM | Cc1ccc2[nH]cc(-c3csc(NC(=N)NCc4ccccc4)n3)c2c1 |  |
| 97 | 11 µM | Cc1cc(-c2csc(NC(=N)NCc3ccccc3)n2)c[nH]1 |  |
| 72 | 14 µM | N=C(N)Nc1nc(-c2cc3ccccc3[nH]2)cs1 |  |

| inhibition [1] [%] | IC50 [2] | SMILES | other results |
| --- | --- | --- | --- |
| 48 | 53 µM | N=C(N)Nc1nc(-c2cccc(Cl)c2)cs1 |  |
| 91 | 9 µM | N=C(N)Nc1nc(-c2c[nH]c3ccccc23)cs1 |  |
| 63 | 32 µM | N=C(N)Nc1nc(-c2ccc(N)cc2)cs1 |  |
| 83 | 9.8 µM | Cc1cc(-c2nc(NC(=N)Nc3ccccc3)sc2C)c[nH]1 |  |
| 76 | 1.8 µM | Cc1ccc2[nH]cc(-c3csc(N=C(N)N)n3)c2c1 |  |
| 85 | 11 µM | N/C(=N\Cc1ccccc1)Nc1nc(-c2ccccc2O)cs1 |  |
| 83 | 7.9 µM | Cc1cc(-c2nc(NC(=N)NCc3ccccc3)sc2C)c[nH]1 |  |
| 69 | 17 µM | N=C(N)Nc1nc(-c2c[nH]c(C(=O)N3CCCCC3)c2)cs1 |  |
| 95 | 2.9 µM | Cc1ccc(C/N=C(\N)Nc2nc(-c3c[nH]c(C)c3)c(C)s2)cc1 |  |
| 74 | 24 µM | Cc1cc(-c2csc(N=C(N)N)n2)cn1C |  |
| 48 | 60 µM | COc1cccc(-c2csc(N=C(N)N)n2)c1 |  |
| 57 | 26 µM | Cc1ccc(-c2csc(NC(=N)NCc3ccccc3)n2)n1S(=O)(=O)c1ccccc1 |  |
| 94 | 3.1 µM | COC(=O)c1ccc2[nH]cc(-c3csc(NC(=N)NCc4ccccc4)n3)c2c1 |  |
|  |  | N=C(N)Nc1nc2c(s1)CCc1ccccc1-2 | IC50 [4]: 21 µM |
| 61 | 33 µM | N=C(N)Nc1nc(-c2ccc(F)cc2)cs1 |  |
|  | 7 µM | Cc1ccc(-c2csc(N=C(N)NCc3ccccc3)n2)[nH]1 |  |
| 105 | 0.7 µM | Cl.N=C(NCc1ccccc1)Nc1nc(-c2c[nH]c3ccc(Br)cc23)cs1 | Activity (Rattus norvegicus [5]): 52% |
| 75 | 15 µM | N=C(N)Nc1nc(-c2ccc(O)cc2)cs1 |  |
| 93 | 6 µM | Cc1[nH]ccc1-c1csc(NC(=N)NCc2ccccc2)n1.O=C(O)/C=C\C(=O)O | Activity (Rattus norvegicus [3]): 60% |
| 100 | 1.1 µM | Cc1[nH]c2ccc(Cl)cc2c1-c1nc(NC(=N)NCc2ccccc2)sc1C |  |
| 61 | 16 µM | N=C(NCc1ccccc1)Nc1nc(-c2cc3ccccc3[nH]2)cs1 |  |
| 85 | 10 µM | COc1cccc(-c2csc(NC(=N)NCc3ccccc3)n2)c1 |  |

| inhibition [1] [%] | IC50 [2] | SMILES | other results |
| --- | --- | --- | --- |
|  | 0.7 µM | Cc1sc(N=C(N)NCc2ccccc2)nc1-c1c[nH]c2ccc(Cl)cc12 |  |
| 91 | 7 µM | CCOC(=O)c1cc(-c2csc(N=C(N)N)n2)[nH]c1C |  |
| 85 | 9 µM | Cc1[nH]c2ccccc2c1-c1csc(N=C(N)N)n1 |  |
| 100 | 1.5 µM | Cl.N=C(N)Nc1nc(-c2ccc(O)c(O)c2)cs1 | Activity (Rattus norvegicus [5]): -149% |
| 77 | 5.2 µM | N/C(=N\Cc1ccccc1)Nc1nc(-c2ccc(N)cc2)cs1 |  |
|  | 6 µM | NC(N)=Nc1cc(Cl)nc(-c2ccccc2)n1 |  |
| 81 | 9 µM | N=C(NCc1ccccc1)Nc1nc(-c2ccc[nH]2)cs1 |  |
| 75 | 14 µM | CN(C)c1ccc(-c2csc(N=C(N)N)n2)cc1 |  |
| 56 | 37 µM | CN(C)Cc1cccc(-c2csc(N=C(N)N)n2)c1 |  |
| 101 |  | Cc1sc(NC(=N)NCc2ccccc2)nc1-c1c[nH]c2ccc(Cl)cc12 | Activity (Rattus norvegicus [5]): -59% |
| 87 | 11 µM | Cc1[nH]c(-c2csc(N=C(N)N)n2)cc1CN(C)C |  |
| 95 | 4.3 µM | COc1ccc2[nH]cc(-c3csc(NC(=N)NCc4ccccc4)n3)c2c1.Cl | Activity (Rattus norvegicus [5]): 48% |
| 71 | 18 µM and 9 µM | N=C(N)Nc1nc(-c2ccccc2Cl)cs1 |  |
| 98 | 1.6 µM | Cc1ccc2c(-c3csc(NC(=N)NCc4ccccc4)n3)c[nH]c2c1 |  |
| 92 | 1 µM | Cc1cccc2c(-c3csc(NC(=N)NCc4ccccc4)n3)c[nH]c12 |  |
| 99 | 0.59 µM | Cc1sc(N=C(N)N)nc1-c1c[nH]c2ccc(Cl)cc12 |  |
| 103 | 1.3 µM | Cc1sc(NC(=N)NCc2ccccc2)nc1-c1ccc(O)c(O)c1 |  |
| 95 | 7 µM | Cc1cc(-c2csc(NC(=N)NCc3ccc(Cl)cc3)n2)c[nH]1 |  |
|  | 40 µM | NC(N)=Nc1nc(-c2ccccc2)cs1 |  |
